Source: ChEMBL document CHEMBL4017535 (J Med Chem, 2017)

Key:
[1] = biological target: T1, Bromodomain-containing protein 4 (Homo sapiens, UniProt O60885); experiment: Binding affinity to human N-terminal His6-tagged BRD4 BD1-BD2 (K57 to K550 residues) after 1 hr using alexa-647 conjugated probe by TR-FRET assay
[2] = system: MX1; experiment: Antiproliferative activity against human MX1 cells after 72 hrs by Cell Titer Glo assay; type: functional, cell-based; details: MX1, 72 h
[3] = system: Liver; experiment: Unbound intrinsic clearance in human liver microsomes at 10 uM preincubated for 5 mins followed by NADPH addition measured after 60 mins by HPLC-UV-MS analysis; type: ADME, microsome; details: 1 h
[4] = system: Liver; experiment: Unbound intrinsic clearance in mouse liver microsomes; type: ADME, microsome
Procedure, shortened: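 Liver microsome stability is expressed as unbound intrinsic clearance, Cl_int,u, in L/hr/kg. Dextromethorphan served as the in-house low-clearance reference control and verapamil as the high-clearance reference control.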

[5] = system: Liver; experiment: Unbound intrinsic clearance in rat liver microsomes at 10 uM preincubated for 5 mins followed by NADPH addition measured after 60 mins by HPLC-UV-MS analysis; type: ADME, microsome; details: 1 h
[6] = Permeability in MDCK cells; type: ADME, cell-based, Canis lupus familiaris; details: dog, read-out: permeability
[7] = system: Mus musculus; experiment: Plasma unbound clearance in mouse at 3 mg/kg, iv; type: ADME, organism-based; details: in vivo
Procedure, shortened: (§1)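 Mouse PK: 3 mg/kg IV and 10 mg/kg PO. Clearance is expressed unbound, Cl_p,u in L/hr/kg. AUC is unbound, in µM*hr. FaFg is computed as F/(1-Clp/Qh), with mouse liver blood flow Qh 5.2 L/hr/kg. Unbound plasma fraction was measured separately.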

[8] = system: Rattus norvegicus; experiment: Plasma unbound clearance in rat at 1 mg/kg, iv; type: ADME, organism-based; details: in vivo
Procedure, shortened: (§2)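 In rats, 1 mg/kg was given by both IV and PO routes. IV clearance is unbound (Cl_p,u, L/hr/kg). FaFg is taken as F/(1-Clp/Qh), using rat Qh 3.8 L/hr/kg. Unbound plasma fraction was determined in rat plasma.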

[9] = system: Mus musculus; experiment: Unbound AUC in mouse at 10 mg/kg, po; type: ADME, organism-based; details: in vivo; procedure, shortened: as §1
[10] = system: Mus musculus; experiment: Oral absorption in mouse at 10 mg/kg; type: ADME, organism-based; details: in vivo
Procedure, shortened: (§3)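 Oral absorption is expressed as FaFg, calculated as F/(1-Clp/Qh). Liver blood flow (Qh) was 5.2 L/hr/kg for mouse and 3.8 L/hr/kg for rat. Mouse dosing was 3 mg/kg IV and 10 mg/kg PO; rat dosing was 1 mg/kg IV and PO.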

[11] = system: Rattus norvegicus; experiment: Oral absorption in rat at 1 mg/kg; type: ADME, organism-based; details: in vivo; procedure, shortened: as §3
[12] = Oral bioavailability in mouse at 10 mg/kg; type: ADME, organism-based; details: in vivo; procedure, shortened: as §1
[13] = Oral bioavailability in rat at 1 mg/kg; type: ADME, organism-based; details: in vivo; procedure, shortened: as §2
[14] = Fraction unbound in mouse plasma at 1 uM after 4 hrs by LC-MS/MS method; type: ADME, cell-free
[15] = Fraction unbound in rat plasma at 1 uM after 4 hrs by LC-MS/MS method; type: ADME, cell-free
[16] = biological target: T1, Bromodomain-containing protein 4; experiment: Inhibition of BRD4 in human H1299 cells assessed as decrease in HPV LCR-E2-EP400-mediated transcriptional repression after 24 hrs by Bright-Glo luciferase reporter gene assay; type: cell-based
[17] = system: Rattus norvegicus; experiment: Unbound AUC in rat at 1 mg/kg, po; details: in vivo
[18] = Toxicity in iv dosed NOD.SCID mouse xenografted with gamma-irradiated human Kasumi-1 cells administered as […] for every 7 days; type: organism-based; details: in vivo
Procedure, shortened: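 Kasumi-1 AML xenograft in mice; dosing intravenous once every 7 days at 8 mg/kg.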

[19] = system: Mus musculus; experiment: Toxicity in NOD.SCID mouse assessed as maximum mean body weight loss at 8 mg/kg, iv qd for every 7 days (reference value: 9%); type: organism-based; details: in vivo, 168 h

Ki [1]	CL free [3]	CL free [4]	CL free [5]	Papp [6]	clearance [7]	clearance [8]	fAUC [9]	FaFg [10]	FaFg [11]	bioavailability [12]	bioavailability [13]	fraction unbound at 4 h, 1 µM [14]	fraction unbound at 4 h, 1 µM [15]	EC50 [16]	fAUC [17]	SMILES	EC50 [2]	MTD at 168 h [18]	Activity [19]
2.4 nM	83.3 mL/min/kg	300 mL/min/kg	2000 mL/min/kg	12 ×10⁻⁶ cm/s	650 mL/min/kg	1230 mL/min/kg	0.34 µM·h	0.77	0.32	55%	10%	0.039	0.034	11 nM	0.016 µM·h	Cn1cc(-c2cc(NS(C)(=O)=O)ccc2Oc2ccccc2)c2cc[nH]c2c1=O	16 nM		
																Nc1ncn([C@@H]2O[C@H](CO)[C@@H](O)[C@H]2O)c(=O)n1 [AZACITIDINE]		8 mg/kg	1%
4.5 nM	155 mL/min/kg	283 mL/min/kg	< 65 mL/min/kg	17 ×10⁻⁶ cm/s	167 mL/min/kg	417 mL/min/kg	1.3 µM·h	0.7	0.52	65%	40%	0.033	0.036	21 nM	0.19 µM·h	Cn1cc(-c2cc(NS(C)(=O)=O)ccc2Oc2ccc(F)cc2F)c2cc[nH]c2c1=O	29 nM		
